# Reference: ChEMBL document CHEMBL3425411, “Synthesis of β-Carboline-Based N-Heterocyclic Carbenes and Their Antiproliferative and Antimetastatic Activities against Human Breast Cancer Cells” (J Med Chem, 2015)
# pIC50: −log10 of the molar value.
# Experiments:
# Assay type in all cases: functional, cell-based
# [1] = test system: MDA-MB-231; experiment: Cytotoxicity against human MDA-MB-231 cells assessed as growth inhibition after 24 to 72 hrs by MTT assay
# Method in brief: (§1)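 About 5000 cells/well were grown 24 h in RPMI-1640 with 10% FBS, then given fresh medium with compound at various concentrations (from 10 mM DMSO stocks) for 24, 48 and 72 h. MTT (5 mg/mL stock) was added for 2 h and formazan dissolved in DMSO. Absorbance was read at 595 nm and expressed as percent proliferation versus DMSO control.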
# [2] = test system: MCF7; experiment: Cytotoxicity against human MCF7 cells assessed as growth inhibition after 24 to 72 hrs by MTT assay; method in brief: as §1
# [3] = test system: MDA-MB-468; experiment: Cytotoxicity against human MDA-MB-468 cells assessed as growth inhibition after 24 to 72 hrs by MTT assay; method in brief: as §1
# [4] = Cytotoxicity against human H1299 cells assessed as growth inhibition after 24 to 72 hrs by MTT assay; conditions: NCI-H1299; method in brief: as §1
SMILES,pIC50 [1],pIC50 [2],pIC50 [3],pIC50 [4]
COC(=O)c1cc2c3ccccc3[nH]c2c2cn(C34CC5CC(CC(C5)C3)C4)c[n+]12,< 4.52,< 4.52,< 4.52,< 4.52
COC(=O)c1cc2c3ccccc3[nH]c2c2cn(-c3ccccc3)c[n+]12,< 4.52,< 4.52,5.24,5.05
COC(=O)c1cc2c3ccccc3[nH]c2c2cn(-c3ccc(C)cc3Cl)c[n+]12,4.86,< 4.52,< 4.52,< 4.52
COC(=O)c1cc2c3ccccc3[nH]c2c2cn(-c3ccc(OC)c(OC)c3)c[n+]12,4.52,< 4.52,4.94,4.78
COC(=O)c1cc2c3ccccc3[nH]c2c2cn(Cc3ccccc3)c[n+]12,4.93,5.20,< 5.03,4.62
COC(=O)c1cc2c3ccccc3[nH]c2c2cn(C3CCCCC3)c[n+]12,< 4.52,< 4.52,4.74,< 4.52
COC(=O)c1cc2c3ccccc3[nH]c2c2cn(Cc3ccc(C)cc3)c[n+]12,4.95,< 4.52,< 4.52,< 4.52
COC(=O)c1cc2c3ccccc3n(Cc3cc(OC)c(OC)c(OC)c3)c2c2cn(-c3ccc(Cl)cc3)c[n+]12,< 4.52,< 4.52,< 4.52,< 4.52
C=CCn1cc2c3[nH]c4ccccc4c3cc(C(=O)OC)[n+]2c1,4.64,< 4.52,< 4.52,< 4.52
COC(=O)c1cc2c3ccccc3[nH]c2c2cn(-c3ccc(Cl)cc3C)c[n+]12,4.63,< 4.52,4.69,< 4.52
COC(=O)c1cc2c3ccccc3[nH]c2c2cn(-c3ccccc3I)c[n+]12,5.11,5.22,5.10,5.19
CCN(CC)CCn1cc2c3[nH]c4ccccc4c3cc(C(=O)OC)[n+]2c1,< 4.52,< 4.52,< 4.52,< 4.52
COC(=O)c1cc2c3ccccc3[nH]c2c2cn(-c3cccc(Br)c3)c[n+]12,4.75,< 4.52,4.82,4.57
COC(=O)c1cc2c3ccccc3[nH]c2c2cn(CCc3ccccc3)c[n+]12,< 4.52,< 4.52,< 4.52,< 4.52
COC(=O)c1cc2c3ccccc3[nH]c2c2cn(Cc3ccc(F)cc3)c[n+]12,4.89,< 4.52,< 4.52,< 4.52
COC(=O)c1cc2c3ccccc3[nH]c2c2cn(-c3ccc(F)cc3Br)c[n+]12,4.97,4.88,5.02,4.78
COC(=O)c1cc2c3ccccc3[nH]c2c2cn(C3CC3)c[n+]12,< 4.52,< 4.52,< 4.52,< 4.52
COC(=O)c1cc2c3ccccc3[nH]c2c2cn(-c3ccccc3Br)c[n+]12,4.68,< 4.52,4.96,< 4.52
COC(=O)c1cc2c3ccccc3[nH]c2c2cn(-c3ccc(Cl)cc3)c[n+]12,5.03,4.59,4.99,4.81
COC(=O)c1cc2c3ccccc3[nH]c2c2cn(-c3cccc(C(F)(F)F)c3)c[n+]12,4.84,< 4.52,4.98,4.96
